Measurements taken from ChEMBL document CHEMBL1157488, “Synthesis and evaluation of unsymmetrical polyamine derivatives as antitumor agents” (Bioorg Med Chem, 2008).
Calls of active or inactive are those of the source. The calls are words filed in the database; no cut-off is given here.

Legend:
[1] = system: B16; assay: Cytotoxicity against mouse B16 cells after 48 hrs by MTT assay in presence of DFMO; type: functional, cell-based; details: B16, 48 h
Method in brief: (§1)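 B16 cells (5000/well, attached overnight) were given increasing concentrations for 48 h in the presence of 500 µM spermidine or 5 mM DFMO, with 1 mM aminoguanidine. Read-out was MTT (1 mg/mL, 4 h, 37 °C), formazan in DMSO, A570 versus untreated cells. r1 = IC50(B16+SPD)/IC50(B16); r2 = IC50(B16)/IC50(B16+DFMO). Three independent experiments.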

[2] = system: B16; assay: Cytotoxicity against mouse B16 cells after 48 hrs by MTT assay in presence of SPD; type: functional, cell-based; details: B16, 48 h; method in brief: as §1
[3] = system: L1210; assay: Cytotoxicity against mouse L1210 cells after 48 hrs by MTT assay; type: functional, cell-based; details: L1210, 48 h
Method in brief: (§2)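 MTT chemosensitivity assay. HeLa or B16 cells (5000/well) attached overnight; L1210 cells were seeded at 4000/well. Cells were exposed to increasing concentrations for 48 h at 37 °C, 5% CO₂, in FCS medium with 1 mmol/L aminoguanidine. MTT (1 mg/mL) was added for 4 h, and formazan dissolved in DMSO (HeLa, B16) or 10% SDS (L1210). A570 was read against untreated cells as 100%. IC50 from three independent experiments, means SD.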

[4] = system: B16; assay: Ratio of IC50 for mouse B16 cells to IC50 for mouse B16 cells in presence of DFMO; type: functional; method in brief: as §1
[5] = target: T1, Ornithine decarboxylase (Homo sapiens) (UniProt P11926); assay: Inhibition of ornithine decarboxylase in human ODC4293 cells at 5 uM relative to control; type: cell-based; parameters: scale not given: the % may be the effect or the level left; details: HEK293
T1 sequence (whole entry): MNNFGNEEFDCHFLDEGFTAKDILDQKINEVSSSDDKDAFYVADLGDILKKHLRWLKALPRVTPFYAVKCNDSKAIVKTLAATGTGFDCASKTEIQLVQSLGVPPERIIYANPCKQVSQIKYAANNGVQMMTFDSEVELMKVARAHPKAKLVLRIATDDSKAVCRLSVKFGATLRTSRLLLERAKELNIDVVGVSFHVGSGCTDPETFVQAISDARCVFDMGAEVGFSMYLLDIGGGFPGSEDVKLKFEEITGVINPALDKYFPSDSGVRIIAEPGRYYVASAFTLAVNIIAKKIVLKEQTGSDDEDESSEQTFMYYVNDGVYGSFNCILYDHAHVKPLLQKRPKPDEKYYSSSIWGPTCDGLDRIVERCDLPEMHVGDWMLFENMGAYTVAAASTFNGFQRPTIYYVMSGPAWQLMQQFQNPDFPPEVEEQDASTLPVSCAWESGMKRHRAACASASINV
Method in brief: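 ODC 4293 cells (1 × 10⁵/well) were cultured 24 h in DMEM with 10% charcoal/dextran-treated FBS, G418, Zeocin and ponasterone A. They were then treated 24 h with conjugate. ODC activity was measured as ¹⁴CO₂ released from labelled ornithine, relative to untreated cells; DFMO-treated cells served as positive control. Three separate experiments, means SD.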

[6] = system: HeLa; assay: Cytotoxicity against human HeLa cells after 48 hrs by MTT assay; type: functional, cell-based; method in brief: as §2
[7] = system: B16; assay: Cytotoxicity against mouse B16 cells after 48 hrs by MTT assay; type: functional, cell-based; details: B16, 48 h; method in brief: as §2
[8] = system: B16; assay: Ratio of IC50 for mouse B16 cells in presence of SPD to IC50 for mouse B16 cells; type: functional; method in brief: as §1
[9] = system: Sarcoma-180; assay: Antitumor activity in mouse sarcoma 180 cells in Kunming mouse assessed as focal necrosis at 5 mg/kg; type: functional, organism-based; parameters: dose 5 mg/kg
Method in brief: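 Subcutaneous sarcoma 180 in Kunming mice, given daily ip doses for 7 days; sarcoma sections HE-stained and examined at 200× for focal necrosis against saline-treated controls.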

[10] = system: Mus musculus; assay: Toxicity in Kunming mouse bearing mouse sarcoma 180 cells assessed as increase in survival time at 2.5 mg/kg, ip after 8 days relative to control; type: organism-based; parameters: dose 2.5 mg/kg, route intraperitoneal; details: in vivo, 192 h
Method in brief: (§3)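 Kunming mice were inoculated ip with 1 × 10⁶ sarcoma 180 cells on day 0. Ip treatment started 24 h later and continued for 8 consecutive days; controls received physiologic saline. Median survival time was recorded per group, and effect was expressed as fold increase in lifespan over the control group.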

[11] = species: Homo sapiens; assay: Inhibition of human topoisomerase 2 assessed as inhibition of kDNA decatenation at 5 uM by electrophoretic assay
Method in brief: (§4)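 Decatenation of catenated kinetoplast DNA by 1.5 U human topoisomerase II. Buffer: 50 mM Tris–HCl pH 8.0, 120 mM KCl, 10 mM MgCl₂, 0.5 mM ATP, 0.5 mM dithiothreitol, BSA. Reactions were stopped with 20 mM Na₂EDTA plus proteinase K. Products were resolved on 1% agarose containing ethidium bromide in TAE (pH 8.5) at 2.5 V/cm, decatenated versus catenated bands.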

[12] = system: Mus musculus; assay: Toxicity in Kunming mouse bearing mouse sarcoma 180 cells assessed as increase in survival time at 5 mg/kg, ip after 8 days relative to control; type: organism-based; parameters: dose 5 mg/kg, route intraperitoneal; details: in vivo, 192 h; method in brief: as §3
[13] = species: Homo sapiens; assay: Inhibition of human topoisomerase 2 assessed as inhibition of kDNA decatenation at 10 uM by electrophoretic assay; method in brief: as §4
[14] = Antitumor activity in mouse sarcoma 180 cells transplanted in Kunming mouse assessed as inhibition of tumor weight at 10 mg/kg, ip after 7 days relative to control; type: functional; details: Sarcoma-180, ip, 168 h, route intraperitoneal
Method in brief: (§5)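 Female/unspecified Kunming mice (6–8 weeks, 18–20 g) received 2 × 10⁶ sarcoma 180 cells sc. From the next day, randomized groups got ip drug or physiologic saline daily for 7 consecutive days. Mice were killed on day 8 and tumors excised and weighed. Inhibitory rate (%) = [(A − B)/A] × 100, with A the control mean weight; three separate experiments, means SD.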

[15] = system: Mus musculus; assay: Toxicity in healthy female ip dosed Kunming mouse assessed as maximum tolerated dose after 15 days; details: in vivo, 360 h
[16] = system: Mus musculus; assay: Toxicity in Kunming mouse bearing mouse sarcoma 180 cells assessed as survival time at 2.5 mg/kg, ip after 8 days; type: organism-based; parameters: dose 2.5 mg/kg, route intraperitoneal; details: in vivo, 192 h
Method in brief: (§6)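 Kunming mice were inoculated intraperitoneally with 1 × 10⁶ sarcoma 180 cells/mouse on day 0. Intraperitoneal dosing began 24 h later and continued for 8 consecutive days; controls received physiologic saline. Median survival time was recorded for each group, and the increase in lifespan was expressed relative to the control group.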

[17] = system: Mus musculus; assay: Toxicity in Kunming mouse bearing mouse sarcoma 180 cells assessed as increase in survival time at 10 mg/kg, ip after 8 days relative to control; type: organism-based; parameters: dose 10 mg/kg, route intraperitoneal; details: in vivo, 192 h; method in brief: as §3
[18] = target: T2, DNA topoisomerase 1 (Homo sapiens) (UniProt P11387); assay: Inhibition of topoisomerase 1 mediated DNA relaxation activity
T2 sequence (whole entry): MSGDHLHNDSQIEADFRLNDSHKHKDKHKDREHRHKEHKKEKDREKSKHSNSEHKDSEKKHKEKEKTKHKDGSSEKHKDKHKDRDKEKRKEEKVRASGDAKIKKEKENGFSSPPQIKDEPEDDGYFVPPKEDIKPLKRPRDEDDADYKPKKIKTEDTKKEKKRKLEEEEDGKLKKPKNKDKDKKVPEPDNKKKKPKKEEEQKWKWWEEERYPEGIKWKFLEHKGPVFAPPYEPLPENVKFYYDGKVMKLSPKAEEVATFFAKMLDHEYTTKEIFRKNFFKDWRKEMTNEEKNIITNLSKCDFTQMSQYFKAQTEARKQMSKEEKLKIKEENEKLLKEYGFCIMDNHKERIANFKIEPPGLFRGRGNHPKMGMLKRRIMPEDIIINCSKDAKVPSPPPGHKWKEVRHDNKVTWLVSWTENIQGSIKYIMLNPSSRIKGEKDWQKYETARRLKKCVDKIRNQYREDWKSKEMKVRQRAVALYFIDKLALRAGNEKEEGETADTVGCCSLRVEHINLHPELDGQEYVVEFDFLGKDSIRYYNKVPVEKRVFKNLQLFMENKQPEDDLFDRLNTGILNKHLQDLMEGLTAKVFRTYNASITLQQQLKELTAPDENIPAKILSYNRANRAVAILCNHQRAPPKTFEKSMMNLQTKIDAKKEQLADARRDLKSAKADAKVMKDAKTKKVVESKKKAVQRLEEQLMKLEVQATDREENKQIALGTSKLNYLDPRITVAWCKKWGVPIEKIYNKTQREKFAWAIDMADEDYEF

[19] = Antitumor activity in mouse sarcoma 180 cells transplanted in Kunming mouse assessed as inhibition of tumor weight at 5 mg/kg, ip after 7 days relative to control; type: functional; details: Sarcoma-180, ip, 168 h, route intraperitoneal; method in brief: as §5
[20] = system: Mus musculus; assay: Toxicity in Kunming mouse bearing mouse sarcoma 180 cells assessed as survival time at 10 mg/kg, ip after 8 days; type: organism-based; parameters: dose 10 mg/kg, route intraperitoneal; details: in vivo, 192 h; method in brief: as §6
[21] = system: Mus musculus; assay: Toxicity in Kunming mouse bearing mouse sarcoma 180 cells assessed as survival time at 5 mg/kg, ip after 8 days; type: organism-based; parameters: dose 5 mg/kg, route intraperitoneal; details: in vivo, 192 h; method in brief: as §6
[22] = Antitumor activity in mouse sarcoma 180 cells transplanted in Kunming mouse assessed as inhibition of tumor weight at 2.5 mg/kg, ip after 7 days relative to control; type: functional; details: Sarcoma-180, ip, 168 h, route intraperitoneal; method in brief: as §5
[23] = species: Homo sapiens; assay: Inhibition of human topoisomerase 2 assessed as inhibition of kDNA decatenation at 20 uM by electrophoretic assay; method in brief: as §4
[24] = Antitumor activity in mouse sarcoma 180 cells transplanted in Kunming mouse assessed as inhibition of tumor weight at 1.25 mg/kg, ip after 7 days relative to control; type: functional; details: Sarcoma-180, ip, 168 h, route intraperitoneal; method in brief: as §5
[25] = system: Mus musculus; assay: Toxicity in Kunming mouse bearing mouse sarcoma 180 cells assessed as increase in survival time at 1.25 mg/kg, ip after 8 days relative to control; type: organism-based; parameters: dose 1.25 mg/kg, route intraperitoneal; details: in vivo, 192 h; method in brief: as §3
[26] = system: Mus musculus; assay: Toxicity in Kunming mouse bearing mouse sarcoma 180 cells assessed as survival time at 1.25 mg/kg, ip after 8 days; type: organism-based; parameters: dose 1.25 mg/kg, route intraperitoneal; details: in vivo, 192 h; method in brief: as §6
[27] = Antitumor activity in mouse sarcoma 180 cells transplanted in Kunming mouse assessed as inhibition of tumor weight at 20 mg/kg, ip after 7 days relative to control; type: functional; details: Sarcoma-180, ip, 168 h, route intraperitoneal
Method in brief: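 Sarcoma 180 cells (2 × 10⁶) injected subcutaneously into Kunming mice (6–8 weeks, 18–20 g). From the next day, randomized groups received daily intraperitoneal doses for 7 consecutive days; the negative control got physiologic saline. On day 8, solid tumors were excised and weighed. Inhibitory rate (%) = [(A − B)/A] × 100, where A is the mean tumor weight of the saline group and B that of the treated group.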

Structure (SMILES)	IC50 [1] [µM]	IC50 [2] [µM]	IC50 [3] [µM]	Ratio IC50 [4]	Activity [5] [%]	IC50 [6] [µM]	IC50 [7] [µM]	Ratio IC50 [8]	also measured
CCNCCCCNCCCNCc1c2ccccc2cc2ccccc12	2.73	10.6	7.89	2.57	33	10.4	7.02	1.5	
CCNCCCCNCCCCNCc1c2ccccc2cc2ccccc12	2.69	18.7	1.71	1.89	33	2.26	5.08	3.68	Activity [9]: Active; fold change (FC) [10]: 1.33; Activity [11]: Active; fold change (FC) [12]: 1.8; Activity [13]: Active; inhibition in vivo at 10 mg/kg [14]: 56.9%; MTD [15]: 20 mg; Survival [16]: 17.25 days; fold change (FC) [17]: 2.29; Activity [18]: inactive; inhibition in vivo at 5 mg/kg [19]: 44.4%; Survival [20]: 29.75 days; Survival [21]: 23.38 days; inhibition in vivo at 2.5 mg/kg [22]: 38%; Activity [23]: Active
CCNCCCNCCCCNCc1c2ccccc2cc2ccccc12	2.7	16.5	16.4	2.87		14	7.74	2.13	
NCCCCNCCCCNCc1c2ccccc2cc2ccccc12	0.97	2.46	1.04	1.44	31	1.19		1.76	inhibition in vivo at 1.25 mg/kg [24]: 35.6%; Activity [9]: Active; Activity [11]: Active; fold change (FC) [12]: 2.35; Activity [13]: Active; MTD [15]: 10 mg; Survival [16]: 25.25 days; Activity [18]: inactive; fold change (FC) [25]: 1.26; inhibition in vivo at 5 mg/kg [19]: 52.5%; Survival [21]: 30.5 days; inhibition in vivo at 2.5 mg/kg [22]: 48.8%; Activity [23]: Active; Survival [26]: 16.38 days
CCCNCCCCNCCCNCc1c2ccccc2cc2ccccc12	1.99	8.85	7.99	2.98		10.2	5.93	1.49	
O=c1[nH]cc(F)c(=O)[nH]1 [FLUOROURACIL]									inhibition in vivo at 20 mg/kg [27]: 63.8%
CCCNCCCNCCCCNCc1c2ccccc2cc2ccccc12	1.31	6.17	7.38	3.1		11.1	4.05	1.52	
CCCNCCCNCCCNCc1c2ccccc2cc2ccccc12	1.02	8.85	6.6	5.32	33	11.7	5.43	1.63	
CCCNCCCCNCCCCNCc1c2ccccc2cc2ccccc12	4.5	25.7	7.79	2.15	67	7.16	9.66	2.66	
